Data set [1] deals with Mus musculus. In words: Antidepressant activity in KunMing mouse assessed as decrease in immobility time at 10 mg/kg, ip by forced swimming test. The format is functional, organism-based. Also on record: dose 10 mg/kg. The gist of the method:
(§1)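 Compounds in DMSO given i.p. to mice, n = 8 per group. Dose was 50 mg/kg, or 10, 25 and 50 mg/kg in the dose-response study. After 30 min each mouse was placed in a water-filled cylinder (water 18 cm deep, 23–25 °C). Immobility (upright floating, only slight movements) was timed over the last 4 min of 6 min. %DID = (A − B)/A × 100, where A is control immobility and B is test immobility. Mean ± SEM; ANOVA with Dunnett's test versus control.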

The subject of data set [2] is Mus musculus. The data set is described as follows: Antidepressant activity in KunMing mouse assessed as decrease in immobility time at 50 mg/kg, ip by forced swimming test relative to control. To be noted: route intraperitoneal. Also on record: scale not given: the % may be the effect or the level left. The data set is classed as functional. The essentials: as §1

Data set [3] deals with Mus musculus. In words: Neurotoxicity in KunMing mouse assessed as motor impairment at 300 mg/kg, ip after 4 hrs by rotarod test. The format is toxicity, organism-based. Also on record: dose 300 mg/kg, route intraperitoneal. As to conditions: in vivo. The gist of the method:
(§2)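 Mice were trained on a 3.2 cm diameter rotarod turning at 10 rpm, then given compounds in DMSO i.p. at 30, 100 or 300 mg/kg. Neurotoxicity = failure to stay on the rod for at least 1 min in each trial, checked at 0.5 and 4 h. Value is the minimal dose toxic in half or more of the mice.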

For data set [4], the system named is Mus musculus. The data set is described as follows: Toxicity in KunMing mouse assessed as effect on rearing at 50 mg/kg, ip by open-field test. The data set is classed as organism-based. Also on record: dose 50 mg/kg, route intraperitoneal. As to conditions: in vivo. The essentials: (§3)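 Mice (22 ± 2 g) given 50 mg/kg i.p. in DMSO; tested 30 min later in an open field, placed at the centre. Counts were taken of locomotion (line crossings), rearing (standing on hind legs) and grooming. Mean ± SEM; ANOVA with Bonferroni's test versus control.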

The subject of data set [5] is Mus musculus. The data set is described as follows: Toxicity in KunMing mouse assessed as effect on grooming at 50 mg/kg, ip by open-field test. The format is organism-based. The arrangement: dose 50 mg/kg, route intraperitoneal. To be noted: in vivo. The gist of the method: as §3
The test system of data set [6] is Mus musculus. In words: Antidepressant activity in KunMing mouse at 50 mg/kg, ip by tail suspension test. Also on record: dose 50 mg/kg. The format is functional, organism-based. The essentials:
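Male KunMing mice (22 ± 2 g, n = 8 per group), dosed i.p. at 50 mg/kg from a dimethylsulfoxide solution. Each mouse was hung by the tail above the floor with adhesive tape about 1-2 cm from the tail tip. Immobility, meaning completely motionless and hanging passively, was timed over the last 6 min of a 7 min session. Read-out was mean ± SEM, compared with control by ANOVA followed by Dunnett's test.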

Data set [7] relates to Mus musculus. In words: Neurotoxicity in KunMing mouse at 50 mg/kg, ip. The data set is classed as toxicity, organism-based. Also on record: dose 50 mg/kg, route intraperitoneal. To be noted: in vivo.
For data set [8], the system named is Mus musculus. In words: Antidepressant activity in KunMing mouse assessed as decrease in immobility time at 25 to 50 mg/kg, ip by forced swimming test. The format is functional, organism-based. The essentials:
as §1

The subject of data set [9] is Mus musculus. In words: Anticonvulsant activity in KunMing mouse assessed as protection against maximal electroshock-induced seizures at 300 mg/kg, ip after 0.5 hrs. The data set is classed as functional, organism-based. Also on record: dose 300 mg/kg. The essentials: (§4)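 Mice (22 ± 2 g) given compounds in DMSO i.p. at 30, 100 and 300 mg/kg; seizures elicited by electroshock via ear stimulation. Protection = abolition of hind limb tonic extension, read at 0.5 and 4 h after injection. Value is the minimal dose active in half or more of the mice; 300 mg/kg was the top dose.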

Data set [10] relates to Mus musculus. In words: Antidepressant activity in KunMing mouse assessed as immobility time at 50 mg/kg, ip by forced swimming test. The format is functional. As to conditions: route intraperitoneal. The essentials: as §1
In data set [11] the test system is Mus musculus. The data set is described as follows: Toxicity in KunMing mouse assessed as effect on locomotion at 50 mg/kg, ip by open-field test. The data set is classed as organism-based. As to conditions: in vivo. The arrangement: dose 50 mg/kg, route intraperitoneal. The essentials:
as §3

The test system of data set [12] is Mus musculus. The data set is described as follows: Antidepressant activity in ip dosed KunMing mouse assessed as decrease in immobility time by forced swimming test. The format is functional, organism-based. The essentials:
as §1

Data set [13] has as its system Mus musculus. The data set is described as follows: Neurotoxicity in KunMing mouse assessed as motor impairment at 300 mg/kg, ip after 0.5 hrs by rotarod test. The format is toxicity, organism-based. The arrangement: dose 300 mg/kg, route intraperitoneal. To be noted: in vivo. The essentials:
as §2

Data set [14] relates to Mus musculus. The data set is described as follows: Anticonvulsant activity in ip dosed KunMing mouse assessed as protection against maximal electroshock-induced seizures after 4 hrs. The data set is classed as functional. To be noted: read-out: MED. The gist of the method: as §4
The test system of data set [15] is Mus musculus. In words: Neurotoxicity in ip dosed KunMing mouse assessed as motor impairment after 0.5 hrs by rotarod test. The format is toxicity, organism-based. As to conditions: in vivo. The gist of the method:
as §2

For data set [16], the system named is Mus musculus. In words: Anticonvulsant activity in ip dosed KunMing mouse assessed as protection against maximal electroshock-induced seizures after 0.5 hrs. The format is functional. As to conditions: read-out: MED. The essentials: as §4
For data set [17], the system named is Mus musculus. The data set is described as follows: Neurotoxicity in ip dosed KunMing mouse assessed as motor impairment after 4 hrs by rotarod test. As to conditions: in vivo. The data set is classed as toxicity, organism-based. The gist of the method: as §2
For data set [18], the system named is Mus musculus. In words: Anticonvulsant activity in KunMing mouse assessed as protection against maximal electroshock-induced seizures at 100 mg/kg, ip after 0.5 hrs relative to control. The data set is classed as functional. As to conditions: route intraperitoneal. The gist of the method: as §4

Structures are written as SMILES. The source made the active and inactive calls. No cut-off for these calls is given here.

For the compound `O=C1CCc2cc(-n3cnnc3)ccc2N1Cc1ccccc1F`, the outcome in the data set on Mus musculus [1] and with Mus musculus [9] was inactive. Besides, the Activity in the data set with Mus musculus [2] is listed as 72.7%; in the data set on Mus musculus [3] it was “Non-toxic”; in the data set with Mus musculus [4] it was “Non-toxic”; with Mus musculus [5], “Non-toxic”; in the data set with Mus musculus [7], “Non-toxic”; in the data set with Mus musculus [11], “Non-toxic”. Moreover, the Activity entry with Mus musculus [12] is “Dose-dependent effect”; with Mus musculus [13], “Non-toxic”. Also, the result with Mus musculus [6] and in the data set with Mus musculus [8] was Active. Also, the Time with Mus musculus [10] was 35.6 s. Besides, the minimal effective dose in the data set on Mus musculus [14] came out at 300 mg/kg.
For `CCCCCCN1C(=O)CCc2cc(-n3cnnc3)ccc21`, the Activity in the data set on Mus musculus [2] was 24.5%; in the data set on Mus musculus [7], “Non-toxic”; with Mus musculus [18], 100%. In addition, the MTC in the data set on Mus musculus [15] and in the data set with Mus musculus [17] was 300 mg/kg throughout. Besides, the minimal effective dose turned out to be 100 mg/kg in the data set with Mus musculus [16] and 300 mg/kg in the data set with Mus musculus [14]. Further, in the data set with Mus musculus [10], the Time is listed as 98.5 s.
